This is a sample that favours compounds with a hit; in the whole collection about 2.6% have one here.
Platelet DG rel = modulates dense granule release in human platelets | human platelet-rich plasma, SFLLRN dense granule ATP release, luminescence | inhibition, %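 (compounds screened at 7.5 µM in platelet-rich plasma)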 | 300,000 tested, 0.22% active | AID 1663;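 active = mean replicate score, as percent of positive control, at or above 50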
TAAR1 antagonist = human TAAR1 antagonism. AID 624466. Q96RJ0. 360,000 tested, 1.5% active. inhibition, % at 3 µM. CHO RD-HGA16 TAAR1, Fluo-8 calcium fluorescence, antagonist;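 active = inhibition above a per-plate cutoff, the mean inhibition of test compounds on that plate plus 3 SD, cut at about 49% in these data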
Target sequence (Q96RJ0 whole entry, looked up): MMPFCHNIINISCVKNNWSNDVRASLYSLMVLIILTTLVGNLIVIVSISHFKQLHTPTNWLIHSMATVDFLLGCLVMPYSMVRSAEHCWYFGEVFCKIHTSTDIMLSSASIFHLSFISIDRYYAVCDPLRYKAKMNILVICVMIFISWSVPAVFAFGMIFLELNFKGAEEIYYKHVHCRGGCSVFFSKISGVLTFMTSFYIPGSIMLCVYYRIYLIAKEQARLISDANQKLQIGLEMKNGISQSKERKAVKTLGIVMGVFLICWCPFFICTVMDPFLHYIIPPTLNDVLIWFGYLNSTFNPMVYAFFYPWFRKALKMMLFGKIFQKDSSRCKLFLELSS
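Assay system: RD-HGA16 CHO cells with stable hTAAR1 and Gα16 / Reagent: EC80 β-phenethylamine stimulus / Doses: 3 µM, single point / Timing: dye loading 75 min at 37 °C, then 30 min room temperature / Measured by: Fluo-8 intracellular calcium dye fluorescence, real-time kinetic reads / Controls: vehicle wells and EC80 agonist wells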
VLA-4 inh = inhibition in a human VLA-4 binding assay; P13612; VLA-4 expressing cells, ligand binding flow cytometry; inhibition, % (about 7 µM as worked out from the volumes in the protocol); 330,000 tested, 0.2% active; AID 2557; in the data active = inhibition above about 50%
Rce1 inh = blocks yeast Ras-converting enzyme; calls only; yeast membranes, quenched prenylated peptide cleavage fluorescence; AID 2563; Q03530; 290,000 tested, 0.27% active;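 active = fall in fluorescence gain of 50% or more versus controls, with final raw signal at or below 3038400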
Target sequence (Q03530 whole entry, looked up): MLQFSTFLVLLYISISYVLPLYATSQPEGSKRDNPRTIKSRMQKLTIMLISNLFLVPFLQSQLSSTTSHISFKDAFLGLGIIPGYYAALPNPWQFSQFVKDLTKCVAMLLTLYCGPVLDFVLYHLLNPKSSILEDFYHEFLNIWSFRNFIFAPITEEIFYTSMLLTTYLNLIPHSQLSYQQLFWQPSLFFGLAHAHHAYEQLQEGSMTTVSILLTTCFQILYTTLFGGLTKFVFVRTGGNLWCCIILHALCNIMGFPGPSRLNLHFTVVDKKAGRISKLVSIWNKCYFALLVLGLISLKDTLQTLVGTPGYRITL
TAAR1 ag = agonists of human TAAR1; activation, % at 3 µM; 360,000 tested, 0.99% active; AID 624467; CHO RD-HGA16 TAAR1, Fluo-8 calcium fluorescence; vehicle wells 0%, saturating PEA agonist 100%; Q96RJ0;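 active = activation above the mean activation of all test compounds in the run plus 3 SD, cut at about 38% in these data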
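Test system: RD-HGA16 (CHO) cells co-expressing Gα16 and hTAAR1 | Doses: Single dose, 3 µM | Schedule: 17-24 h seeding, 75 min 37 °C dye, 30 min RT | Evaluation: % activation from peak over basal fluorescence ratio, DMSO-to-PEA scaled | Technique: Kinetic Fluo-8 calcium fluorescence | Benchmarks: Low control DMSO, high control PEA (EC100)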
VLA-4 mod pick = human VLA-4 allosteric modulation in cherry picked compounds; shares compounds with VLA-4 inh; U937 cells, HUTS-21 LIBS mAb binding, flow cytometry; LDV ligand present at threefold Kd; inhibition, % at 6.7 µM; 1,300 tested, 2% active; in the data active = inhibition above about 40%
A number is an active result; - = inactive; . = no result given; ! = repeats disagree.

SMILES	Platelet DG rel	TAAR1 antagonist	VLA-4 inh	Rce1 inh	TAAR1 ag	VLA-4 mod pick
O=C(C#Cc1ccccc1)Nc1cccc(F)c1	-	-	-	-	-	.
C=C1CC(C(=O)N/N=C/c2ccccc2)C1	-	-	-	-	-	-
CCCNC(=O)C1(C)CCCN(C(=O)c2ccc3sccc3c2)C1 (centres undefined)	.	-	.	.	-	.
COC(=O)c1c(C)[nH]c(C(=O)C(C)OC(=O)C2CC2C)c1C (centres undefined)	.	-	-	.	-	-
CCOC(=O)c1c(NC(=O)COC(=O)CNC(=O)c2ccc(Cl)cc2Cl)sc(C(=O)N(C)C)c1C	-	-	52	-	-	-
CNC(=O)CSc1nc2c([nH]c3ccccc32)c(=O)n1CCOC	-	-	58	-	-	-
O=C(c1ccco1)N1CCN(C(=O)c2cc(-c3ccccn3)nc3ccccc23)CC1	-	-	-	-	-	-
CCOC(=O)C1(C(=O)OCC)NC(=O)CC1C(C)C (centres undefined)	.	-	.	.	-	.
CCCSC1=NN2CCCC(=O)N=C2S1	-	-	50	-	-	-
O=C(Nc1cccc(S(=O)(=O)C(F)F)c1)c1ccc(S(=O)(=O)N2CCOCC2)cc1	-	-	-	-	-	.
CCCCN1C(=O)C(CC(=O)NCCCN(C)C)CC(C(=O)N(C(C)C)C(C)C)=C1C (centres undefined)	.	-	.	.	-	.
Cc1ccc(/C=N/NC(=O)CNC(=O)c2cccc([N+](=O)[O-])c2C)o1	-	-	58	-	-	-
Cc1ccc(N(CC2=NCCN2)c2cccc(O)c2)cc1	-	-	55!	-	-	-
COC(=O)c1ccc(NC(=O)c2sc3nc(-c4ccccc4)cn3c2C)cc1	-	-	52	-	-	-
O=C(NC(CC1=CCCCC1)c1ccc2ccccc2c1)C(F)(F)F (centres undefined)	.	-	.	.	-	.
C=CCN=C1NC(CCc2ccccc2)C(C(=O)OC)=C(C)N1C (centres undefined)	.	-	.	.	-	.
CCOC(=O)C1=CCN(S(=O)(=O)c2ccccc2F)C1c1ccc(Cl)c(Cl)c1 (centres undefined)	.	-	.	.	-	.
COc1ccc(NC(=O)Nc2cccc3c2O[C@H](CN(C)C(=O)Nc2ccccc2)[C@@H](C)CN([C@H](C)CO)C3=O)cc1	.	-	-	.	-	.
Nc1ncnc(Nc2ccc(F)c(Cl)c2)n1	-	-	-	-	-	.
O=[N+]([O-])c1ccc(N2CCc3ccccc3C2)cc1	-	-	-	-	-	.
O=C1CCC(c2ccc3c(c2)CCC3)=NN1	-	-	53	-	-	-
Cc1ccc(C(=O)OCC(=O)Nc2c(C)nn(-c3ccccc3)c2C)c(O)c1	.	-	.	.	-	.
COc1c(C(=O)Nc2c(C)n(C)n(-c3ccccc3)c2=O)ccc2ccccc12	-	-	-	-	-	-
O=C(Nc1ccccc1Cl)Nc1ccccc1Cl	-	-	-	-	-	-
Cc1ccc2c(C)c(C(=O)Nc3c(C)n(C)n(-c4ccccc4)c3=O)oc2c1	-	-	-	-	-	-
SMILES	Platelet DG rel	TAAR1 antagonist	VLA-4 inh	Rce1 inh	TAAR1 ag	VLA-4 mod pick
CCOC(=O)C(NC(=O)CC)(Nc1ccccc1)C(F)(F)F (centres undefined)	-	-	-	-	-	.
C=CCN(C(=O)CN1CCCCC1)c1nc(-c2ccccc2)cs1	-	-	-	-	-	.
c1ccc(CCCNc2ncnc3nc[nH]c23)cc1	-	-	-	-	-	.
O=C(O)c1nn2c(C(F)(F)F)cc(-c3cccs3)nc2c1Cl	-	-	-	-	-	-
O=C(Nc1ccc(C(F)(F)F)cc1)c1ccccc1-n1cnnn1	.	-	-	.	-	.
Cc1cccc(C)c1OCC(=O)Nc1ncn[nH]1	-	-	52	-	-	-
COc1cc(OC)nc(Nc2nc(CN)cs2)n1	.	-	.	.	-	.
Cc1cccc(/C=N\N=C\c2cccc(C)c2)c1	-	-	-	-	-	.
CCN(C[C@H]1N[C@@](Cc2ccccc2)(C(=O)OC)[C@H]2C(=O)N(Cc3ccccc3)C(=O)[C@@H]12)C(=O)COC	.	-	-	.	-	-
COc1cc(/C=N/Nc2ncc(C(F)(F)F)cc2Cl)cc(OC)c1OC	-	-	-	-	-	-
COc1ccc(S(=O)(=O)NC(C)C(=O)NCc2cccnc2)cc1C (centres undefined)	-	-	-	-	-	.
O=C1N[C@H](C(=O)O)CS1	-	.	54	-	.	-
COc1ccccc1N1CCN(C(=O)CCn2c(=O)[nH]c3ccccc3c2=O)CC1	-	-	-	-	-	.
CC(C)CNc1nc(N)c([N+](=O)[O-])c(NC2CCCCC2)n1	-	-	-	-	-	.
CC(C)Cc1nnc(NC(=O)c2ccc(-n3cncn3)c([N+](=O)[O-])c2)s1	.	-	.	.	-	.
C[C@H](CO)N1C[C@H](C)[C@@H](CN(C)C(=O)Nc2ccc3c(c2)OCCO3)OCc2cnnn2CCCC1=O	.	-	.	.	-	.
O=c1c(O)c(-c2cc(O)c(O)c(O)c2)oc2cc(O)cc(O)c12	.	-	56	.	-	-
CCOc1ccc(C(=O)c2cc([N+](=O)[O-])ccc2N2CCOCC2)cc1	-	-	51	-	-	49
O=c1c(-c2ccco2)nc2ccccc2n1C(c1ccccn1)c1nc2ccccc2[nH]1 (centres undefined)	.	-	.	.	-	.
COC(=O)[C@]1(Cc2ccccc2)N[C@H](CN(C)C(=O)Nc2ccc(F)cc2)[C@@H]2C(=O)N(Cc3ccccc3)C(=O)[C@@H]21	.	-	-	.	-	-
CC(=O)OCC1=C(C(=O)OC(C)(C)C)N2C(=O)[C@@H](NC(=O)Cc3ccccc3)[C@H]2SC1	.	-	.	.	-	.
CC[N+]1(C)CCC(O)(c2ccc(OC)cc2)C(C(=O)c2ccc(OC)cc2)C1 (centres undefined)	.	-	.	.	-	.
O=c1c(O)c(-c2ccccc2)oc2ccccc12	.	-	.	.	-	.
Cc1ccc(-c2nnc(N)s2)cc1	-	-	-	-	-	-
CN(c1cccc(NC(=O)COc2ccccc2)c1)S(C)(=O)=O	-	-	-	-	-	.
Cc1ccc(S(=O)(=O)NCC2CCC(C(=O)NCc3ccc4c(c3)OCO4)CC2)cc1 (centres undefined)	-	-	-	-	-	.
CC1=Nc2ccccc2/C1=C\c1nc(-c2ccccc2)oc1O	-	-	-	-	-	.
CCN(C[C@H]1N[C@@](Cc2ccccc2)(C(=O)OC)[C@H]2C(=O)N(Cc3ccccc3)C(=O)[C@@H]12)C(C)=O	.	-	-	.	-	-

High-throughput results: PubChem, several laboratories
